Data as given in ChEMBL document CHEMBL1128426, “Cyclic variations of 3-quinolinecarboxamides and effects on antiherpetic activity” (1995).
≈ marks a conversion by molar mass, not a printed value. Calls of active or inactive are those of the source.

Columns and labels:
[1] = system: Mus musculus; test: The compound was tested in vivo for the lowest dose(minimum effective dose) at which anti-herpetic activity was observed in terms of survival times of mice after po administration.; assay type: functional; conditions: read-out: MED
Method in brief: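 HSV-2 infection model in mice, test agent given orally. MED is the lowest dose giving survival times statistically different from placebo, based on at least two experiments for active compounds.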

[2] = system: Vero; test: In vitro anti-herpetic activity against HSV-2 plaque formation in vero cells.; assay type: functional; conditions: Chlorocebus sabaeus
Method in brief: (§1)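 HSV-2 plaque reduction in Vero cells. MIC is the lowest concentration that inhibited plaque formation by 50%. For active compounds, values are the mean of at least two experiments, SD under ±50%.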

[3] = system: Mus musculus; test: The maximum tolerated dose (MTD) was defined as the highest dose of compound that did not show any signs of toxicity in mice after po administration.; assay type: functional
Method in brief: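 Oral dosing in mice within the HSV-2 infection model. MTD is the highest dose showing no overt signs of toxicity.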

[4] = system: Vero; test: The compound was tested in vitro for the highest concentration (maximum tolerated level) that showed no cellular toxicity by visualization of stained cells.; assay type: functional, Chlorocebus sabaeus
Method in brief: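 Maximum tolerated level, run alongside the HSV-2 plaque assay in Vero cells: the highest concentration showing no cellular toxicity when the stained cells were inspected visually.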

[5] = system: Vero; test: In vitro anti-herpetic activity against HSV-2 plaque formation in vero cells; no activity; assay type: functional, cell-based; conditions: Chlorocebus sabaeus; method in brief: as §1
[6] = system: Mus musculus; test: The compound was tested in vivo for the lowest dose(minimum effective dose) at which anti-herpetic activity was observed in terms of survival times of mice after po administration; no activity; assay type: functional, organism-based
[7] = system: Mus musculus; test: The compound was tested in vivo for the lowest dose(minimum effective dose) at which anti-herpetic activity (HSV-2) was observed in terms of survival times of mice after po administration; no activity; assay type: functional, organism-based

| SMILES | minimal effective dose [1] | MIC [2] | MTD [3] | MTL [4] | MIC [5] | MED [6] | MED [7] |
| --- | --- | --- | --- | --- | --- | --- | --- |
| Nc1nc2c(ncn2COCCO)c(=O)[nH]1 [ACYCLOVIR] | 12 mg/kg | 1.3 µg/mL (≈ 5.77 µM) | >200 mg/kg | >200 µg/mL | – | – | – |
| CCn1cc2c(=O)ncnc-2c2ccc(-c3ccncc3)cc21 | – | – | – | >100 µg/mL | inactive | – | – |
| CCn1c(C)c(C(N)=O)c(=O)c2ccc(-c3ccncc3)cc21 | – | – | – | 50 µg/mL | inactive | – | – |
| CCn1cc2c(O)cnc-2c2ccc(-c3ccncc3)cc21 | – | – | – | 100 µg/mL | inactive | – | – |
| NC(=O)c1cn(-c2ccc(F)cc2)c2cc(-c3ccncc3)ccc2c1=O | 25 mg/kg | 0.24 µg/mL (≈ 0.668 µM) | 50 mg/kg | 6.25 µg/mL | – | – | – |
| CCn1cc2c(=O)n(C)nc-2c2ccc(-c3ccncc3)cc21 | – | – | – | 3.1 µg/mL | inactive | – | – |
| CCn1cc(C(N)=O)c(=O)c2ccc(-c3ccncc3)cc21 | 50 mg/kg | 6.5 µg/mL (≈ 22.2 µM) | 50 mg/kg | 12.5 µg/mL | – | – | – |
| CCn1c(C)c2c(=O)onc-2c2ccc(-c3ccncc3)cc21 | – | 2.9 µg/mL (≈ 9.5 µM) | >50 mg/kg | >100 µg/mL | – | inactive | – |
| CCn1cc2c(=O)onc-2c2ccc(-c3ccncc3)cc21 | – | 6.3 µg/mL (≈ 21.6 µM) | >400 mg/kg | >100 µg/mL | – | – | inactive |
| CCn1cc2c(=O)n(-c3ccccc3)nc-2c2ccc(-c3ccncc3)cc21 | – | – | – | >100 µg/mL | inactive | – | – |
| CCn1cc2c(=O)[nH]nc-2c2ccc(-c3ccncc3)cc21 | – | 27 µg/mL (≈ 93 µM) | >200 mg/kg | 50 µg/mL | – | inactive | – |
